Source: ChEMBL document CHEMBL2434823, “Design, synthesis and biological activities of some 7-aminocephalosporanic acid derivatives” (Eur J Med Chem, 2013)
Activity calls are given as the source filed them. No cut-off for these calls is given here.

Key:
[1] = test system: Staphylococcus aureus; assay: Antimicrobial activity against Staphylococcus aureus ATCC 25923; type: functional
Method in brief: (§1)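 Compound stocks were 20.000 µg/mL in hexane. DMSO diluted 1:10 served as the solvent control, and ampicillin was the reference drug.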

[2] = test system: Saccharomyces cerevisiae; assay: Antimicrobial activity against Saccharomyces cerevisiae RSKK 251; type: functional
[3] = test system: Mycolicibacterium smegmatis; assay: Antimicrobial activity against Mycobacterium smegmatis ATCC 607; type: functional
[4] = test system: Enterococcus faecalis; assay: Antimicrobial activity against Enterococcus faecalis ATCC 29212; type: functional; method in brief: as §1
[5] = test system: Pseudomonas aeruginosa; assay: Antimicrobial activity against Pseudomonas aeruginosa ATCC 43288; type: functional; method in brief: as §1
[6] = test system: Bacillus cereus; assay: Inhibition of Bacillus cereus metallo beta-lactamase assessed as nitrocefin substrate hydrolysis at 1 mM after 20 mins
Method in brief: (§2)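 Commercial B. cereus metallo-β-lactamase (1.5 µM solution) was combined with nitrocefin (150 µM solution) and compound in 25 mM PIPES pH 7.0 containing 100 µM ZnSO4. A486 was read continuously for 20 min at 37 °C. Residual activity was taken relative to the no-inhibitor control, in triplicate. Screening used 1 mM final; IC50 came from a concentration series. HgCl2 was the positive control.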

[7] = Inhibition of Bacillus cereus metallo beta-lactamase assessed as nitrocefin substrate hydrolysis after 20 mins; method in brief: as §2
[8] = test system: Candida albicans; assay: Antimicrobial activity against Candida albicans ATCC 60193; type: functional
[9] = test system: Bacillus cereus; assay: Antimicrobial activity against Bacillus cereus 702 Roma; type: functional; method in brief: as §1
[10] = test system: Yersinia pseudotuberculosis; assay: Antimicrobial activity against Yersinia pseudotuberculosis ATCC 911; type: functional
Method in brief: (§3)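 Compounds were dissolved in […] as 20.000 µg/mL stocks. Ampicillin (10 µg) was the reference antibacterial, and DMSO diluted 1:10 was the solvent control.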

[11] = target: Urease (Canavalia ensiformis) (UniProt P07374); assay: Inhibition of jack bean urease using urea as substrate assessed as ammonia production at 250 ug/ml after 15 mins relative to control
Method in brief: (§4)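 Jack bean urease in pH 8.2 buffer (100 mM urea, 0.01 M K2HPO4, 1 mM EDTA, 0.01 M LiCl) was incubated with compound for 15 min at room temperature. Ammonia was measured by the indophenol method (phenol/nitroprusside, then NaOH/NaOCl) at A625 after 20 min. Inhibition % = 100 − (OD test/OD control)×100. […] Thiourea was the standard.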

[12] = target: Urease (Canavalia ensiformis) (UniProt P07374); assay: Inhibition of jack bean urease using urea as substrate assessed as ammonia production at 100 ug/ml after 15 mins relative to control
[13] = target: Urease (Canavalia ensiformis, UniProt P07374); assay: Inhibition of jack bean urease using urea as substrate assessed as ammonia production after 15 mins; method in brief: as §4
[14] = test system: Enterococcus faecalis; assay: Antimicrobial activity against Enterococcus faecalis ATCC 29212 at 10 ug; type: functional; conditions: read-out: IZ
[15] = test system: Staphylococcus aureus; assay: Antimicrobial activity against Staphylococcus aureus ATCC 25923 at 10 ug; type: functional; conditions: read-out: IZ
[16] = test system: Pseudomonas aeruginosa; assay: Antimicrobial activity against Pseudomonas aeruginosa ATCC 43288 at 10 ug; type: functional; conditions: read-out: IZ
[17] = test system: Bacillus cereus; assay: Antimicrobial activity against Bacillus cereus 702 Roma at 10 ug; type: functional; conditions: read-out: IZ
[18] = test system: Escherichia coli; assay: Antimicrobial activity against Escherichia coli ATCC 25922 at 10 ug; type: functional; conditions: read-out: IZ; method in brief: as §3
[19] = test system: Yersinia pseudotuberculosis; assay: Antimicrobial activity against Yersinia pseudotuberculosis ATCC 911 at 10 ug; type: functional; conditions: read-out: IZ; method in brief: as §3
[20] = test system: Candida albicans; assay: Antimicrobial activity against Candida albicans ATCC 60193 at 5 ug; type: functional; conditions: read-out: IZ
Method in brief: (§5)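 Compounds were dissolved in […] as 20.000 µg/mL stocks. Fluconazole (5 µg) was the reference antifungal, and DMSO diluted 1:10 was the solvent control.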

[21] = test system: Saccharomyces cerevisiae; assay: Antimicrobial activity against Saccharomyces cerevisiae RSKK 251 at 5 ug; type: functional; conditions: read-out: IZ; method in brief: as §5

Sequence of Urease (Canavalia ensiformis) (P07374 whole entry, looked up): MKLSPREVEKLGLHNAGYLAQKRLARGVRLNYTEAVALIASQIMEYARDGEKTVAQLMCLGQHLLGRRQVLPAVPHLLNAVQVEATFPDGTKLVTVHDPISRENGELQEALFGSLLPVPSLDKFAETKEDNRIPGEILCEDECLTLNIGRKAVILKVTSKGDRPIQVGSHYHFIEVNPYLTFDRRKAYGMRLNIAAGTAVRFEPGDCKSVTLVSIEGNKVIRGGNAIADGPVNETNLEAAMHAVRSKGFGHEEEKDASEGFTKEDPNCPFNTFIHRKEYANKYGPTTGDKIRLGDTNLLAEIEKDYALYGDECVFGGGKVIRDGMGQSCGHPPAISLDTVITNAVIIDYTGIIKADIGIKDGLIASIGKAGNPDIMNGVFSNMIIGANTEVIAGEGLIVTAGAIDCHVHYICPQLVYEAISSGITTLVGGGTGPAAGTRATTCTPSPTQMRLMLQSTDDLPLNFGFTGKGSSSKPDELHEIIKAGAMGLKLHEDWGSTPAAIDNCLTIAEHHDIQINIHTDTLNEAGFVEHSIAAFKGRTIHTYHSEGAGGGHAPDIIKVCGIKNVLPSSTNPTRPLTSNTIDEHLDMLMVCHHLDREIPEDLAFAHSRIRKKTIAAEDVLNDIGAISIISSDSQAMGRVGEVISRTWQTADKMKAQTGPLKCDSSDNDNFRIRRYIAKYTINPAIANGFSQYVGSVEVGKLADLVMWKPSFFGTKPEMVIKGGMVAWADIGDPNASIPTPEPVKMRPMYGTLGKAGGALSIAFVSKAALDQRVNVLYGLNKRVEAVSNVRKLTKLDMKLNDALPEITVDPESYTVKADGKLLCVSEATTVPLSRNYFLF
Sequence of Urease (P07374 whole entry): as the sequence (P07374 whole entry, looked up) above

Compound	inhibition zone (IZ) [1]	inhibition zone (IZ) [2]	inhibition zone (IZ) [3]	inhibition zone (IZ) [4]	inhibition zone (IZ) [5]	inhibition [6]	IC50 [7]	inhibition zone (IZ) [8]	inhibition zone (IZ) [9]	inhibition zone (IZ) [10]	other results
CC(=O)OCC1=C(C(=O)O)N2C(=O)[C@@H](NS(=O)(=O)c3ccc(/N=c4/sc(-c5ccc(Cl)cc5)cn4Cc4ccccc4)cc3)[C@H]2SC1	22 mm	inactive	inactive	8 mm	8 mm	64%	543 µM	10 mm	inactive	8 mm	–
O=C(Nc1ccccc1)Nc1ccc(S(=O)(=O)Cl)cc1	6 mm	15 mm	inactive	inactive	inactive	–	–	8 mm	inactive	inactive	inhibition [11]: 100%; inhibition [12]: 39.3%; IC50 [13]: 388 µM
CC(=O)OCC1=C(C(=O)O)N2C(=O)[C@@H](NC(=O)CN3CCN(c4ccc([N+](=O)[O-])cc4F)CC3)[C@H]2SC1	18 mm	30 mm	22 mm	8 mm	inactive	24%	1170 µM	15 mm	10 mm	6 mm	–
CC1(C)S[C@@H]2[C@H](NC(=O)[C@H](N)c3ccccc3)C(=O)N2[C@H]1C(=O)O [AMPICILLIN]	–	–	–	–	–	–	–	–	–	–	zone of inhibition at 10 µg/disc [14]: 10 mm; zone of inhibition at 10 µg/disc [15]: 35 mm; zone of inhibition at 10 µg/disc [16]: 18 mm; zone of inhibition at 10 µg/disc [17]: 15 mm; zone of inhibition at 10 µg/disc [18]: 10 mm; zone of inhibition at 10 µg/disc [19]: 18 mm
OC(Cn1cncn1)(Cn1cncn1)c1ccc(F)cc1F [FLUCONAZOLE]	–	–	–	–	–	–	–	–	–	–	zone of inhibition at 5 µg/disc [20]: 25 mm; zone of inhibition at 5 µg/disc [21]: > 25 mm
